The results in this text go back to ChEMBL document CHEMBL1255431, “Inhibitors of Leishmania GDP-mannose pyrophosphorylase identified by high-throughput screening of small-molecule chemical library” (Antimicrob Agents Chemother, 2010).

The nature of data set [1]: Inhibition of Leishmania major recombinant GDP-mannose pyrophosphorylase expressed in Escherichia coli […] by fluorescence assay. The gist of the method: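 Recombinant His6-tagged L. major GDP-MP, expressed in E. coli BL21(DE3)pLysS and purified on Talon resin. Buffer: 25 mM Tris-HCl pH 7.5, 4 mM MgCl2, 150 mM NaCl, 0.02% Tween 20, 0.4 mg/ml OVA. Final 5 μM M-1-P and 1.3 μM GTP, with inorganic pyrophosphatase coupling. Pi detected by MDCC phosphate sensor, Ex430/Em480, read each minute for 10 min.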

Data set [2] concerns Leishmania major. Kind of data set: Antileishmanial activity Leishmania major V121 promastigotes infected in mouse bone marrow-derived macrophage assessed as mild inhibition of cell invasion at 30 uM after 48 hrs by microscopy. The format is functional, organism-based.
Data set [3] relates to Leishmania major. In words: Antileishmanial activity Leishmania major V121 amastigotes. Type of data set: functional, organism-based. The gist of the method: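 Ex vivo amastigotes purified from lesions of L. major-infected CBA nu/nu mice, resuspended in M199. Exposed 24 h to 2-fold dilutions from 100 μM to 49 nM. 10^6 parasites per well, in duplicate. Viability by CellTiter blue, read at 550 nm with 630 nm reference. IC50 against nontreated controls.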

The test system of data set [4] is Leishmania major. Kind of data set: Antileishmanial activity Leishmania major V121 amastigotes infected in mouse bone marrow-derived macrophage assessed as inhibition of parasite proliferation after 48 hrs by Giemsa staining. Type of data set: functional, organism-based. The gist of the method: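 Intracellular proliferation format in mouse bone marrow-derived macrophages, with amastigotes used for infection. Infected cells on duplicate coverslips exposed to compound for 48 h, then washed, methanol-fixed and Giemsa-stained. Percentage of infected cells counted microscopically.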

For data set [5], the system named is Leishmania major. In words: Antileishmanial activity Leishmania major V121 amastigotes infected in mouse bone marrow-derived macrophage assessed as inhibition of cell invasion after 48 hrs by microscopy. Type of data set: functional, organism-based.
Data set [6] has as its system Leishmania major. In words: Antileishmanial activity Leishmania major V121 amastigotes isolated from infected […] CBA nu/nu at 10 to 30 uM after 48 hrs by microscopy. Type of data set: functional, organism-based.
Data set [7] deals with Leishmania major. In words: Antileishmanial activity Leishmania major V121 promastigotes infected in mouse bone marrow-derived macrophage assessed as inhibition of cell invasion after 48 hrs by microscopy. Type of data set: functional, organism-based.
The test system of data set [8] is Leishmania major. In words: Antileishmanial activity Leishmania major V121 promastigotes infected in mouse bone marrow-derived macrophage assessed as inhibition of cell invasion at 10 uM after 48 hrs by microscopy. Type of data set: functional, organism-based.
A short description of data set [9]: Cytotoxicity against HFF by Cell titer blue assay. Type of data set: cell-based. Particulars: human, HFF cells. A digest of the protocol:
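Primary human foreskin fibroblasts grown in DMEM with 10% HI-FBS, 37°C, 5% CO2. Compound toxicity measured by CellTiter blue viability, concentrations up to 100 μM.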
A general note: Alamar Blue is a resazurin reagent that responds to reducing activity.

The nature of data set [10]: Cytotoxicity against mouse bone marrow-derived macrophages at 30 uM after 48 hrs by Cell titer blue assay. The format is cell-based. Particulars: macrophage.
For data set [11], the system named is Leishmania major. In words: Antileishmanial activity Leishmania major V121 amastigotes infected in mouse bone marrow-derived macrophage assessed as mild inhibition of cell invasion at 30 uM after 48 hrs by microscopy. Type of data set: functional, organism-based.
The subject of data set [12] is Leishmania major. In words: Antileishmanial activity Leishmania major V121 amastigotes isolated from infected […] CBA nu/nu after 48 hrs by microscopy. Type of data set: functional, organism-based.
For data set [13], the system named is Leishmania major. In words: Antileishmanial activity Leishmania major V121 promastigotes infected in mouse bone marrow-derived macrophage assessed as complete inhibition of cell invasion at 30 uM after 48 hrs by microscopy. The format is functional, organism-based.
Data set [14] deals with Leishmania major. In words: Antileishmanial activity Leishmania major V121 amastigotes isolated from infected […] CBA nu/nu at 10 to 40 uM after 48 hrs by microscopy. The format is functional, organism-based.
The test system of data set [15] is Leishmania major. In words: Antileishmanial activity Leishmania major V121 amastigotes infected in mouse bone marrow-derived macrophage assessed as complete inhibition of cell invasion at 30 uM after 48 hrs by microscopy. The format is functional, organism-based.

Structures are written as SMILES. The source made the active and inactive calls. The calls are words filed in the database; no cut-off is given here.

Consider `COc1ccc(-c2csc3c2C2=NCCN2C=N3)cc1OC`, for which the figures for the IC50 in data set [1] and in data set [3] were 7.54 µM and over 100 µM, respectively. Moreover, the inhibition entry in data set [2] is “Active”.

As for `CCn1nc(C)cc1-c1nnc2sc(Cc3c(F)cccc3Cl)nn12`, the IC50 in data set [1] was 1.05 µM; in data set [3], over 100 µM. The inhibition result in data set [2] was “Active”.

For the compound `Cc1cc(C)nc(SCc2nn3c(-c4ccccc4)nnc3s2)n1`, the IC50 in data set [1] is 3.95 µM; in [3] it was over 100 µM. Besides, the inhibition entry in data set [2] was “Active”.

Regarding `COc1ccc(-c2nnc3sc(-c4ccc(F)cc4)nn23)cc1`, the IC50 was 4.45 µM in data set [1] and over 100 µM in data set [3]. The inhibition entry in data set [2] is “Active”.

For `Cc1ccc(C(=O)N2CCN(c3ccnc4cc(Cl)ccc34)CC2)cc1`, the IC50 in data set [4] is over 30 µM; in [3], 70.6 µM. Moreover, the inhibition result in [5] and in data set [7] was “Dose-dependent effect” throughout. In addition, in data set [6], the result was Active. Besides, the inhibition entry in [2] was “Active”. In addition, in data set [8], the inhibition result was “inactive”.

On to `CN1CCN(c2ccnc3cc(Cl)ccc23)CC1`, for which, in [2], the inhibition entry was “Active”. Besides, the IC50 in data set [3] is over 100 µM.

On to `Cc1ccc(N2NC(=O)/C(=C/c3cc4c(cc3Cl)OCO4)C2=O)cc1C`, for which the figures for the IC50 in [4], in [1] and in data set [3] were over 30 µM, 5.75 µM and 25.1 µM, respectively. Moreover, in data set [9], the CC50 was over 100 µM. In data set [2], the inhibition entry was “Active”.

In the case of `Fc1cccc(Cl)c1Cc1nn2c(-c3ccccc3)nnc2s1`, the IC50 in data set [1] was 2.98 µM; in data set [3], over 100 µM. Besides, in [2], the inhibition entry is “Active”.

As for `CCn1nc(C)cc1-c1nnc2sc(-c3ccc(C)cc3)nn12`, the Activity entry in data set [10] is given as “Toxic”. Moreover, the IC50 in data set [1] amounted to 1.37 µM; in data set [3] it was 88.9 µM. In data set [9], this compound gave a CC50 of over 100 µM. For the same compound, in [2], the inhibition result is “Active”.

For the compound `Clc1ccc2c(N3CCN(Cc4ccc(-c5ccccc5)cc4)CC3)ccnc2c1`, the IC50 came out at 11.7 µM in data set [4]; 17.6 µM in data set [7] (V121, 48 h); 32.6 µM in data set [3]. Further, in data set [9], the CC50 was over 100 µM. In addition, the inhibition entry in data set [2] is “Active”.

For the compound `C[C@@H]1[C@H](O)[C@@H](C)/C=C/C=C/C=C/C=C/C=C/C=C/C=C/[C@H](O[C@@H]2O[C@H](C)[C@@H](O)[C@H](N)[C@@H]2O)C[C@@H]2O[C@](O)(C[C@@H](O)C[C@@H](O)[C@H](O)CC[C@@H](O)C[C@@H](O)CC(=O)O[C@H]1C)C[C@H](O)[C@H]2C(=O)O` [AMPHOTERICIN B], the IC50 stood at 0.5 µM in [4] and 1.6 µM in [3].

For `COc1ccc2c(=O)c(C(=O)O)csc2c1`, the IC50 in data set [1] is 8.25 µM; in data set [3], over 100 µM. Also, in [2], the inhibition entry is “Active”.

Turning to `CC(C)(C)c1ccc(CN2CCN(c3ccnc4cc(Cl)ccc34)CC2)cc1`, the results for the IC50 in [4], in [1] and in data set [3] were 21.9 µM, 0.58 µM and 62.3 µM, respectively. Moreover, the inhibition result in data set [4], in [5] and in data set [7] was “Dose-dependent effect” each time. Besides, in [9], the CC50 was over 100 µM. Besides, the inhibition entry in data set [11] and in [13] was “Active” in each case. The outcome in [12] and in data set [14] was Active.

`c1ccc2c(-c3cnc4n3CCS4)c[nH]c2c1`: the inhibition result in [15] and in [2] was “Active” in each case. Moreover, the IC50 in data set [4] is over 30 µM; in data set [1], 0.49 µM; in [3] it was 78 µM. This compound also yielded a CC50 in data set [9] of over 100 µM.

Consider `Clc1ccc(C2=NN3C(c4ccccc4)=NNC3S2)c(Cl)c1` (stereo not given), for which the IC50 in data set [1] was 2.93 µM; in data set [3], over 100 µM. Also, the inhibition result in data set [2] is “Active”.

For the compound `Cc1ccccc1Cc1nnc2sc(-c3ccc(Cl)cc3)nn12`, the figures for the IC50 in data set [1] and in data set [3] were 1.09 µM and over 100 µM, respectively. In addition, the inhibition result in data set [2] is “Active”.

For the compound `COC(=O)c1c(O)c(C#N)c2n(c1=O)CCc1cc(OC)c(OC)cc1-2`, the inhibition result in data set [15] and in data set [2] was “Active” in each case. For the same compound, the figures for the IC50 in data set [4], in [1] and in data set [3] were over 30 µM, 2.44 µM and 52.6 µM, respectively. In [9], this compound came in with a CC50 of over 100 µM.

With `CCCc1cc(-c2nn3c(-c4ccccc4)nnc3s2)n(CC)n1`, the results for the IC50 in [1] and in [3] were 1.26 µM and over 100 µM, respectively. In addition, the inhibition entry in data set [2] was “Active”.

As for `Cc1ccc(/C=C2/C(=O)NN(c3ccc(F)cc3)C2=O)o1`, the values for the IC50 in [4], in [1] and in data set [3] were over 30 µM, 10.7 µM and 90.7 µM, respectively. The same compound had a CC50 in data set [9] of over 100 µM. The inhibition result in data set [2] was “Active”.

For the compound `CCc1nnc(N2C(=O)C3C4C=CC(C4)C3C2=O)s1` (stereo not given), the results for the IC50 in [1] and in [3] were 3.53 µM and over 100 µM, respectively. For the same compound, the inhibition entry in [2] is “Active”.

As for `CCOC(=O)C/C(=N/O)c1nnn[nH]1`, the figures for the IC50 in [1] and in [3] were 7.28 µM and over 100 µM, respectively. For the same compound, in [2], the inhibition result is “Active”.

In the case of `COc1ccc(CCC2=Nc3ccccc3S(=O)(=O)N2)cc1`, the IC50 in [1] was found to be 5.31 µM. The inhibition entry in data set [2] was “Active”.

In the case of `Clc1ccc2c(N3CCN(Cc4ccccc4)CC3)ccnc2c1`, the IC50 in data set [4] is over 30 µM; in [3], 62.2 µM. Moreover, the inhibition result in [5] and in data set [7] was “Dose-dependent effect” throughout. Moreover, the result in data set [6] was Active. Also, the inhibition entry in data set [2] was “Active”.

With `CN(C)Cc1c(O)ccc2c(=O)c(-c3cnn(-c4ccccc4)c3)coc12`, the figures for the IC50 in data set [4], in data set [1] and in data set [3] were over 30 µM, 4.12 µM and 73.4 µM, respectively. Moreover, the CC50 in data set [9] was over 100 µM. In addition, in data set [2], the inhibition result is “Active”.

With `Cc1ccc2[nH]c(CCC3CCCCC3)nc2c1`, in data set [10], the Activity entry was “Toxic”. In addition, the IC50 in data set [1] was found to be 1.56 µM; in data set [3] it was 23.7 µM. In data set [9], this compound gave a CC50 of over 100 µM. Also, in [2], the inhibition result was “Active”.

As for `Cc1ccc2c(n1)[nH]c1ccccc12`, the IC50 in data set [4] is over 30 µM; in data set [1], 5.53 µM; in data set [3], 96.8 µM. The same compound had a CC50 in data set [9] of over 100 µM. Also, the inhibition result in data set [2] is “Active”.

What is called IC50 is the concentration at which inhibition is half-maximal. The CC50 is the concentration giving 50% cytotoxicity.
